Source: PubChem BioAssay
In the library only some 4.3% were active in any assay of this set; here they are far more common.
SR-BI uptake up = activators of SR-BI mediated DiI-HDL uptake, primary screen, ldlA[mSR-BI] CHO cells, DiI fluorescence; activation, % at 12.5 µM; 320,000 compounds, 0.096% hits; 3 h; 100 = double the neutral-control signal; AID 504775, 2011;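 active = mean replicate activation of at least 60% and every replicate at or above 60%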
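System: LDL receptor-deficient CHO ldlA cells overexpressing murine SR-BI | Timing: 3 h uptake period with compound, 37 °C | Medium: HEPES-buffered (25 mM, pH 7.4) F12 plus 0.5% BSA | Dosing: Single-point compound dose | Signal: Bottom-read fluorescence, 550/595 nm | Read-out: Retained DiI signal reflecting DiI-HDL uptake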
CR mimetic SO = reduction of superoxide in aged yeast, primary screen, HTS; S. cerevisiae aged cells, superoxide DHE fluorescence; stronger effect = lower value; superoxide response (% of plate mean), % at 10 µM; 330,000 compounds, 0.18% hits;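 active = superoxide response under a set limit, about three screen SD below normal, cut at about 65% in these data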;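 note: yeast aged for seven days with compound at 30 °C before DHE staining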
Hep lipid drop = inhibitors of hepatocyte lipid droplet formation, primary screen, imaging, high-throughput imaging, BODIPY stain. AML12 mouse hepatocytes, oleate lipid droplets. inhibition, % at 6.5 µM. 240,000 compounds, 0.4% hits;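 active = lipid droplet intensity inhibited by at least 50%, with more than 500 cells counted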
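Assay system: AML12 hepatocytes (mouse); Probe or stimulus: oleic acid at 100 µM to induce lipid droplet formation; Dosing: compound at 6.5 µM only; Schedule: compound with oleate, overnight; Detection: fluorescence imaging, 20x objective, two fields per well; Measure: % inhibition of lipid droplet signal.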
SR-BI HDL uptake = inhibitors of SR-BI mediated HDL lipid uptake, primary screen, ldlA[mSR-BI] cells, fluorescence, single point; Scavenger receptor class B member 1 (Mus musculus), Q61009; ldlA[mSR-BI] CHO cells, DiI-HDL uptake fluorescence, 3 h; inhibition, % at 12.5 µM; 320,000 compounds, 0.96% hits; AID 488896, 2010;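 active = mean replicate inhibition of at least 70% and a set share of replicates each scoring 70 or more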
SMARCA2 act = SMARCA2 (BRM) function activators, primary screen, cell-based, luminescence, high throughput. MG213 cells, MMTV-luciferase reporter, dexamethasone, overnight. 370,000 compounds, 1% hits. activation, % at 9.1 µM; in the data active = activation above about 7.8%
AHR act = AHR activators, primary screen, cell-based, luminescence, luciferase reporter, human | 320,000 compounds, 2.5% hits | activation, % at 5 µM | AHR-responsive luciferase reporter cells | Aryl hydrocarbon receptor (Homo sapiens), P35869; in the data active = activation above about 47%
Numbers stand for hits; – = inactive; · = no result shown.

SMILES	SR-BI uptake up	CR mimetic SO	Hep lipid drop	SR-BI HDL uptake	SMARCA2 act	AHR act
Cc1ccccc1NC(=O)COC(=O)c1cc[n+]([O-])cc1	–	–	·	–	–	–
O=C(CN1CCCc2ccccc21)NCc1ccc(Cl)cc1	·	·	·	·	–	·
COC(=O)[C@]12C[C@H](CC(=O)NCCCN3CCCC3=O)C(=O)N(Cc3cccc4ccccc34)C1=C[C@H](C(C)(C)C)O[C@@H]2C	·	·	·	·	–	·
COCCOC(=O)c1c(C)n(C)c2ccc(OC(=O)c3c(OC)cccc3OC)cc12	396.6	–	–	–	–	–
Cc1ccc2nc(SCC(=O)Nc3ccc(C)c([N+](=O)[O-])c3)[nH]c2c1	–	–	–	–	–	86
O=C(O)c1ccccc1N/N=C/c1cc(Br)cc(Br)c1O	–	–	–	–	–	49
COc1ccccc1/C=C/C(=O)NCCc1ccccn1	–	–	–	–	–	63.3
Cc1cccc(CN2[C@@H](C)[C@H](c3ccccc3)Oc3cc(Br)ccc3S2(=O)=O)c1	·	·	·	·	–	·
O=C(C(=O)N1CCC(CNS(=O)(=O)c2ccccc2OC(F)(F)F)CC1)c1cccs1	·	·	·	·	–	·
CC(=O)CC[C@H]1CC[C@]2(CCCN(C(=O)C3CCCCC3)C2)O1	·	·	·	·	–	·
CCN(CC)CCNC1=NCCn2c1cc1cc(OC)ccc12	–	–	–	–	–	58
Cc1cc(C)c2sc(NNC(=O)c3ccc(S(=O)(=O)N4CCc5ccccc5C4)cc3)nc2c1	–	–	–	145.9	–	–
COc1ccc(C=NNc2nc3ccccc3s2)cc1	–	·	·	–	–	·
COc1cc(=O)oc(C=O)c1C	·	·	·	·	–	·
COC(=O)[C@]1(CNC(=O)C(C)(C)C)CC(=O)N(C)[C@@H]1c1ccccc1	·	·	·	·	–	·
Cc1ccc(CN2C(=O)C(C)Oc3ccc(C)cc32)cc1 (configuration not stated)	·	·	·	·	–	·
O=C(CCc1c[nH]c2ccccc12)N/N=C/c1ccc2c(c1)OCO2	–	–	–	–	–	53.1
COCC(=O)N1CCC(C(=O)NC2CCCc3ccccc32)CC1 (configuration not stated)	·	·	·	·	–	·
Cc1sc2ncnc(N[C@@H](Cc3c[nH]c4ccccc34)C(=O)O)c2c1C	–	–	–	–	–	48.0
O=C(N/N=C/c1c[nH]c2ccccc12)c1cccc(O)c1	–	–	–	–	–	–
CCOC(=O)[C@@]12CCC3=C1N(CCC3)C(=O)[C@H](CC(=O)N1CCOCC1)C2	·	·	·	·	–	·
O=[N+]([O-])c1cccc(/C(=N/N=C/c2ccccc2Br)C23CN4CN(CN(C4)C2)C3)c1	–	–	·	–	–	67.3
COc1ccc(S(=O)(=O)N2CCCOC2CNC(=O)C(=O)NCCCn2ccnc2)cc1OC (configuration not stated)	70.5	–	–	–	–	–
COC(=O)[C@]12C[C@H](CC(=O)NCc3ccccc3)C(=O)N(Cc3ccccc3)C1=C[C@H](C1CCCC1)O[C@@H]2C	·	·	·	·	–	·
CC(C)Oc1cccc(-c2cc(C(=O)NC(=S)N(C)c3ccccc3C(=O)O)c3ccccc3n2)c1	–	–	–	–	–	49.7
SMILES	SR-BI uptake up	CR mimetic SO	Hep lipid drop	SR-BI HDL uptake	SMARCA2 act	AHR act
O=C(/C=C/c1c[nH]c2ccccc12)c1cccc2ccccc12	–	–	–	–	–	67.7
CCN(CC)c1ccc(NC(=O)CSc2nc3ccccc3c(=O)[nH]2)cc1	·	–	–	·	–	63.0
Cc1ccc(Cl)cc1NC(=S)N/N=C/c1cccc2ccccc12	–	–	–	–	–	55
O=C(NC(=S)N1CCCc2ccccc21)c1ccccc1	–	–	·	–	–	–
O=[N+]([O-])c1ccc(Nc2cccc3c2[nH]c2c(-c4ccccc4)nccc23)c([N+](=O)[O-])c1	–	·	·	79	–	·
Cc1cccc(/N=C/c2c(O)[nH]c3ccccc23)n1	–	–	·	–	–	64
